{"source": "ChEMBL document CHEMBL4219150", "about": "“Fragment-Based Approach to Targeting Inosine-5'-monophosphate Dehydrogenase (IMPDH) from Mycobacterium tuberculosis” (J Med Chem, 2018)", "key": {"[1]": {"test_system": "Mycobacterium tuberculosis", "assay": "Inhibition of Mycobacterium tuberculosis IMPDH deltaCBS mutant assessed as reduction in NADH production using IMP as substrate at 10 uM preincubated for 5 mins followed by substrate addition measured for 32 mins in presence of NAD+"}, "[2]": {"test_system": "Mycobacterium tuberculosis", "assay": "(§1) Uncompetitive inhibition of Mycobacterium tuberculosis IMPDH deltaCBS mutant assessed as reduction in NADH production preincubated for 5 mins followed by substrate IMP addition at increasing concentration measured for 32 mins in presence of constant concentration of NAD+ by Lineweaver-Burk plot analysis"}, "[3]": {"test_system": "Mycobacterium tuberculosis", "assay": "Inhibition of Mycobacterium tuberculosis IMPDH deltaCBS mutant assessed as reduction in NADH production using IMP as substrate at 100 uM preincubated for 5 mins followed by substrate addition measured for 32 mins in presence of NAD+"}, "[4]": {"test_system": "Mycobacterium tuberculosis", "assay": "Inhibition of Mycobacterium tuberculosis IMPDH deltaCBS mutant assessed as reduction in NADH production at 1 mM using IMP as substrate preincubated for 5 mins followed by substrate addition measured for 32 mins in presence of NAD+"}, "[5]": {"test_system": "Mycobacterium tuberculosis", "assay": "as §1, with “Mixed-type” for “Uncompetitive”"}, "[6]": {"test_system": "Mycobacterium tuberculosis", "assay": "Uncompetitive inhibition of Mycobacterium tuberculosis IMPDH deltaCBS mutant expressed in Escherichia coli BL21(DE3) in presence of IMP and NAD+", "how_it_was_run": "(§2)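 Enzyme was Mth IMPDH ΔCBS expressed in E. coli BL21(DE3) at 18°C with 500 µM IPTG, then Ni-IMAC purified, TEV-cleaved and run on gel filtration; assay buffer and 37°C conditions as in the activity assay. […] Initial rates were fit to uncompetitive or mixed inhibition equations, and the pattern was read from Lineweaver-Burk plots.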"}, "[7]": {"test_system": "Mycobacterium tuberculosis", "assay": "Uncompetitive inhibition of Mycobacterium tuberculosis IMPDH deltaCBS mutant", "how_it_was_run": "as §2"}}, "data": [{"smiles": "COc1ccc(OC(C)C(=O)Nc2ccc(I)cc2)cc1", "note": "(stereo unspecified)", "values": [{"measurement": "inhibition", "setting": "[1]", "value": 92, "unit": "%"}, {"measurement": "alphaKi", "setting": "[2]", "value": 0.86, "unit": "µM"}]}, {"smiles": "O=C(CSc1nc(-c2ccccc2)c[nH]1)Nc1ccc(-c2c[nH]cn2)cc1", "values": [{"measurement": "inhibition", "setting": "[3]", "value": 24, "unit": "%"}]}, {"smiles": "CC(Oc1ccc(-c2cn(C)cn2)cc1)C(=O)Nc1ccccc1", "note": "(stereo unspecified)", "values": [{"measurement": "inhibition", "setting": "[1]", "value": 4, "unit": "%"}]}, {"smiles": "Brc1ccc(-c2c[nH]cn2)cc1", "values": [{"measurement": "inhibition", "setting": "[4]", "value": 65, "unit": "%"}, {"measurement": "inhibition", "setting": "[3]", "value": "< 5", "unit": "%"}]}, {"smiles": "Cc1ccc(-c2nc(C(=O)O)cs2)cc1", "values": [{"measurement": "inhibition", "setting": "[4]", "value": 88, "unit": "%"}, {"measurement": "alphaKi", "setting": "[5]", "value": 398, "unit": "µM"}]}, {"smiles": "CC(Oc1ccc(-c2cn(C)cn2)cc1)C(=O)Nc1nc(-c2ccc(N3CCOCC3)cc2)c[nH]1", "note": "(stereo unspecified)", "values": [{"measurement": "inhibition", "setting": "[1]", "value": 94, "unit": "%"}]}, {"smiles": "O=C(CSc1nc(-c2ccccc2)c[nH]1)Nc1ccc(I)cc1", "values": [{"measurement": "inhibition", "setting": "[3]", "value": 46, "unit": "%"}]}, {"smiles": "O=C(CSc1nc(-c2ccc(Br)cc2)c[nH]1)Nc1ccc2occc2c1", "values": [{"measurement": "inhibition", "setting": "[3]", "value": 31, "unit": "%"}]}, {"smiles": "C=C(C)c1cccc(C(C)(C)NC(=O)Nc2ccc(Cl)c(C(=O)N(C)C)c2)c1", "values": [{"measurement": "alphaKi", "setting": "[6]", "value": 0.009, "unit": "µM"}]}, {"smiles": "CC(C)NC(=O)CSc1nc(-c2ccccc2)c[nH]1", "values": [{"measurement": "inhibition", "setting": "[3]", "value": "< 5", "unit": "%"}]}, {"smiles": "O=C(O)CSc1nc(-c2ccc(Br)cc2)c[nH]1", "values": [{"measurement": "inhibition", "setting": "[3]", "value": "< 5", "unit": "%"}]}, {"smiles": "CC1(C)Cc2cccc(CO)c2O1", "values": [{"measurement": "inhibition", "setting": "[4]", "value": 99, "unit": "%"}]}, {"smiles": "COc1ccc(-c2c[nH]c(NC(=O)C(C)Oc3ccc(-c4cn(C)cn4)cc3)n2)cc1", "note": "(stereo unspecified)", "values": [{"measurement": "inhibition", "setting": "[1]", "value": 95, "unit": "%"}]}, {"smiles": "CC(Oc1ccc(-c2cn(C)cn2)cc1)C(=O)Nc1nc(-c2ccccc2)c[nH]1", "note": "(stereo unspecified)", "values": [{"measurement": "inhibition", "setting": "[1]", "value": 77, "unit": "%"}]}, {"smiles": "Oc1ccc2ccc(O)cc2c1", "values": [{"measurement": "inhibition", "setting": "[4]", "value": 77, "unit": "%"}]}, {"smiles": "Oc1cccc2ccccc12", "values": [{"measurement": "inhibition", "setting": "[4]", "value": 68, "unit": "%"}]}, {"smiles": "Nc1[nH]ncc1-c1cccc(Br)c1", "values": [{"measurement": "inhibition", "setting": "[4]", "value": 50, "unit": "%"}]}, {"smiles": "O=C(O)c1cc2cccc(O)c2cc1O", "values": [{"measurement": "inhibition", "setting": "[4]", "value": 98, "unit": "%"}]}, {"smiles": "CC(=O)Nc1cc(C)ccc1O", "values": [{"measurement": "inhibition", "setting": "[4]", "value": 79, "unit": "%"}]}, {"smiles": "O=C(O)c1cc2sccc2s1", "values": [{"measurement": "inhibition", "setting": "[4]", "value": 86, "unit": "%"}]}, {"smiles": "OCc1ccc2sccc2c1", "values": [{"measurement": "inhibition", "setting": "[4]", "value": 53, "unit": "%"}]}, {"smiles": "C[C@H](Oc1ccc(-c2cn(C)cn2)cc1)C(=O)Nc1nc(-c2ccc(Br)cc2)c[nH]1", "values": [{"measurement": "inhibition", "setting": "[1]", "value": 99, "unit": "%"}]}, {"smiles": "CC(Oc1ccc(-c2cn(C)cn2)cc1)C(=O)Nc1nc(-c2ccc(I)cc2)c[nH]1", "note": "(stereo unspecified)", "values": [{"measurement": "inhibition", "setting": "[1]", "value": 96, "unit": "%"}]}, {"smiles": "N#Cc1c[nH]c2ccccc12", "values": [{"measurement": "inhibition", "setting": "[4]", "value": 51, "unit": "%"}]}, {"smiles": "Nc1ccc(-n2ccnc2)cc1", "values": [{"measurement": "inhibition", "setting": "[4]", "value": 64, "unit": "%"}]}, {"smiles": "O=C(CSc1ncc(-c2ccccc2)[nH]1)Nc1ccccc1", "values": [{"measurement": "inhibition", "setting": "[3]", "value": "< 5", "unit": "%"}]}, {"smiles": "O=C(C1CCCCC1)N1CCN(S(=O)(=O)c2ccc3cnccc3c2)CC1", "values": [{"measurement": "alphaKi", "setting": "[7]", "value": 0.12, "unit": "µM"}]}, {"smiles": "CC(Oc1ccc(-c2cn(C)cn2)cc1)C(=O)Nc1nc(-c2ccc(Br)cc2)co1", "note": "(stereo unspecified)", "values": [{"measurement": "inhibition", "setting": "[1]", "value": 83, "unit": "%"}]}, {"smiles": "CC(Oc1ccc(-c2cn(C)cn2)cc1)C(=O)Nc1nc(-c2ccc(Br)cc2)c[nH]1", "note": "(stereo unspecified)", "values": [{"measurement": "inhibition", "setting": "[1]", "value": 99, "unit": "%"}]}, {"smiles": "O=C(O)c1ccccc1-n1cccc1", "values": [{"measurement": "inhibition", "setting": "[4]", "value": 72, "unit": "%"}]}, {"smiles": "O=C(CSc1nc(-c2ccccc2)c[nH]1)Nc1ccc2occc2c1", "values": [{"measurement": "inhibition", "setting": "[3]", "value": 36, "unit": "%"}]}, {"smiles": "Oc1ccc2ccccc2c1", "values": [{"measurement": "inhibition", "setting": "[4]", "value": 57, "unit": "%"}]}, {"smiles": "Clc1ccc(-c2cnc[nH]2)cc1", "values": [{"measurement": "inhibition", "setting": "[4]", "value": 59, "unit": "%"}]}, {"smiles": "O=C(CSc1nc(-c2ccc(Br)cc2)c[nH]1)Nc1ccccc1", "values": [{"measurement": "inhibition", "setting": "[3]", "value": 13, "unit": "%"}]}, {"smiles": "O=C(O)CSc1nc(-c2ccccc2)c[nH]1", "values": [{"measurement": "inhibition", "setting": "[3]", "value": "< 5", "unit": "%"}]}, {"smiles": "O=C(NCc1ncc(-c2ccc(Br)cc2)[nH]1)Nc1ccc(-c2c[nH]cn2)cc1", "values": [{"measurement": "inhibition", "setting": "[3]", "value": 56, "unit": "%"}]}, {"smiles": "COc1ccc2ccc(O)cc2c1", "values": [{"measurement": "inhibition", "setting": "[4]", "value": 66, "unit": "%"}]}, {"smiles": "O=C(CSc1nc(-c2ccc(Br)cc2)c[nH]1)Nc1ccc(I)cc1", "values": [{"measurement": "inhibition", "setting": "[3]", "value": 30, "unit": "%"}]}, {"smiles": "CC(Oc1ccc(-c2cn(C)cn2)cc1)C(=O)Nc1ccc(I)cc1", "note": "(stereo unspecified)", "values": [{"measurement": "inhibition", "setting": "[1]", "value": 97, "unit": "%"}]}, {"smiles": "Nc1n[nH]c(-c2ccccc2)c1Br", "values": [{"measurement": "inhibition", "setting": "[4]", "value": 53, "unit": "%"}]}, {"smiles": "Cc1n[nH]c(C)c1S(=O)(=O)Nc1ccc2c[nH]nc2c1", "values": [{"measurement": "alphaKi", "setting": "[7]", "value": 0.22, "unit": "µM"}]}, {"smiles": "COc1c(C)c2c(c(O)c1C/C=C(\\C)Cn1cc(COC[C@H]3O[C@@H](n4cnc5c(N)ncnc54)[C@H](O)[C@@H]3O)nn1)C(=O)OC2", "values": [{"measurement": "alphaKi", "setting": "[6]", "value": 1, "unit": "µM"}]}, {"smiles": "O=C(CSc1nc(-c2ccc(Br)cc2)c[nH]1)Nc1ccc(-c2c[nH]cn2)cc1", "values": [{"measurement": "inhibition", "setting": "[3]", "value": 20, "unit": "%"}]}]}
